Assay outcomes: PubChem BioAssay, The Scripps Research Institute Molecular Screening Center
Most compounds without a hit are left out; they make up all but 2.3% or so of the library.
OXTR agonist: agonists of human oxytocin receptor. P30559. CHO-OTR cells, Fluo-8 calcium fluorescence; normalized: DMSO 0%, oxytocin 100%. activation, % at 3 µM. 320,000 tested, 0.32% active. AID 2435;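 active means activation above the mean of all tested compounds plus 3 SD, cutoff set per screening run, cut at about 20% in these data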;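 further: peak over basal fluorescence ratio from a 100 s FLIPR kinetic read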
Target sequence (P30559 whole entry, looked up): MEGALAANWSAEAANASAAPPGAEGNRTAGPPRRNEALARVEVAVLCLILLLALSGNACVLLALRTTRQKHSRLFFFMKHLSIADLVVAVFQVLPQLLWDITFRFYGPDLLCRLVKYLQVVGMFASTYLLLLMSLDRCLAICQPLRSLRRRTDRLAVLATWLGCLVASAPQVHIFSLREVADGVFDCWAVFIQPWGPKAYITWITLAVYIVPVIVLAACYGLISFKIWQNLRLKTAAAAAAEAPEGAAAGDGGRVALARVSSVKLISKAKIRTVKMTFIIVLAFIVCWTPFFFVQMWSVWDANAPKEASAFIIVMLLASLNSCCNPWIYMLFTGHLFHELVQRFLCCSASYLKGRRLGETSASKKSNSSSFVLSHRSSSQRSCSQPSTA
OXTR potentiator: human OXTR potentiation. P30559. activation, % at 3 µM. 320,000 tested, 0.061% active. CHO-OTR cells, Fluo-8 calcium fluorescence, potentiator mode; 0% = oxytocin EC15, 100% = EC100;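 active means activation above that plate's cutoff, the mean activation of tested compounds plus 3 SD, cut at about 6.6% in these data, passing the limit was not always enough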;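 further: 100% uses oxytocin at 75 nM as the full agonist control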
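Measured by – Fluo-8 calcium dye fluorescence · Test system – human OTR in CHO cells · Dosing – one concentration, 3.0 µM compound · Controls – EC15 oxytocin alone as 0%, 75 nM oxytocin as 100% · Evaluation – normalized max/min fluorescence ratio, % activation · Timing – 6 min pre-incubation, 100 s read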
TAAR1 ag: human TAAR1 agonism. Q96RJ0. CHO RD-HGA16 TAAR1, Fluo-8 calcium fluorescence; vehicle wells 0%, saturating PEA agonist 100%. activation, % at 3 µM. 360,000 tested, 0.99% active;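 active means activation above the mean activation of all test compounds in the run plus 3 SD, cut at about 38% in these data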
Target sequence (Q96RJ0 whole entry, looked up): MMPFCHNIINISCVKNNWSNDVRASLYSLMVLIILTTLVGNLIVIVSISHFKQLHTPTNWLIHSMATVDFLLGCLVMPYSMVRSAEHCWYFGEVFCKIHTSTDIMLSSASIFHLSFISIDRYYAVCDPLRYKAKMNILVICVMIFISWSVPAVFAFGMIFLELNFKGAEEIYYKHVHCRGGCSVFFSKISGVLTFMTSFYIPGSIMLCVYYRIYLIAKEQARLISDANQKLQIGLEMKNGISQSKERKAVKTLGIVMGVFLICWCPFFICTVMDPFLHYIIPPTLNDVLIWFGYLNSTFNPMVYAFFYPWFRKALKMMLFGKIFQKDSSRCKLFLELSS
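Repeats: no replicates (n 1) | Material: CHO-derived RD-HGA16 cells with stable Gα16 and human TAAR1 | Technique: Kinetic Fluo-8 calcium fluorescence | Schedule: 17-24 h seeding, 75 min 37 °C dye, 30 min RT | Evaluation: % activation from peak over basal fluorescence ratio, DMSO-to-PEA scaled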
V1aR counter: activates human V1a receptor in oxytocin agonist counter-screen; 320,000 tested, 0.25% active; AID 2797; CHO-V1R cells, Fluo-8 calcium fluorescence, agonist mode; 0% DMSO, 100% 3 nM vasopressin; P37288; activation, % at 3 µM;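 active means activation above the mean activation of all tested compounds plus 3 SD, per screening run, cut at about 20% in these data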;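 further: signal is peak over basal fluorescence ratio across a 100 second FLIPR read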
TAAR1 antag: antagonists of human TAAR1 | Q96RJ0 | CHO RD-HGA16 TAAR1, Fluo-8 calcium fluorescence, antagonist | inhibition, % at 3 µM | 360,000 tested, 1.5% active;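 active means inhibition above a per-plate cutoff, the mean inhibition of test compounds on that plate plus 3 SD, cut at about 49% in these data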;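 further: 0% = DMSO plus EC80 beta-PEA response and 100% = DMSO alone without agonist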
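Test system – hTAAR1-expressing CHO RD-HGA16 cells, Gα16-coupled · Also added – β-PEA at EC80 concentration, post-compound challenge · Compound – 3 µM, single point · Incubation – dye loading 75 min at 37 °C, then 30 min room temperature · Measured by – Fluo-8 intracellular calcium dye fluorescence, real-time kinetic reads · Benchmarks – vehicle and agonist controls · Replicates – singlicate, one well per test compound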
TAAR1 nonsel count: nonselective antagonism, TAAR1 counter-screen; 2,400 tested, 77% active; AID 651780; shares compounds with TAAR1 antag; inhibition, % at 3 µM; counterscreen cell line, calcium fluorescence, antagonist mode; in the data active means inhibition above about 22%;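 further: CHO-Ga16 host cells stimulated with ATP at an EC80 level; 0% = agonist EC80 plus vehicle and 100% = vehicle without agonist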
TAAR1 ant conf: human TAAR1 antagonism, confirmed | AID 651785 | inhibition, % at 3 µM | TAAR1-expressing cells, fluorescence antagonist read-out | 2,400 tested, 40% active | shares compounds with TAAR1 antag; in the data active means inhibition above about 49%;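 further: CHO-Ga16 host cells challenged with agonist PEA near its EC80; 0% = agonist at EC80 plus vehicle and 100% = vehicle with no agonist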
Ga16 ag counter: counter-screen for TAAR1 antagonists: nonselective Ga16 agonists. shares compounds with TAAR1 antag. Ga16-expressing cells, calcium fluorescence, agonist counterscreen. activation, % at 3 µM. 2,400 tested, 18% active. AID 651953; in the data active means activation above about 12%;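 further: 0% = vehicle wells and 100% = saturating stimulus response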
TAAR1 ag count: TAAR1 agonism, antagonist counter-screen; activation, % at 3 µM; 2,400 tested, 2% active; shares compounds with TAAR1 antag; hTAAR1 cell line, fluorescence activation, agonist mode; AID 651955; in the data active means activation above about 37%;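 further: CHO cells stably expressing TAAR1 with calcium dye readout; 0% = DMSO vehicle and 100% = full agonist response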
* marks the source's active call; other numbers are inactive results; · = no result given.

SMILES	OXTR agonist	OXTR potentiator	TAAR1 ag	V1aR counter	TAAR1 antag	TAAR1 nonsel count	TAAR1 ant conf	Ga16 ag counter	TAAR1 ag count
Cc1ccccc1NC(=O)N(C)[C@H]1C[C@H]2c3[nH]c4c(-c5ccc6c(c5)OCO6)cccc4c3CCN2C(=O)[C@H]1[C@H](C)O	·	·	4.8	·	23.2	·	·	·	·
CCc1nc2ccc(C(=O)NCCc3ccccc3OC)cc2nc1CC	-2.6	-9.6	-3.4	-2.1	10.9	·	·	·	·
C=CC[C@H](CC(=O)N[C@H](CO)Cc1ccccc1)C(=O)N[C@@H](COC(=O)[C@@H](CC=C)CC(=O)OC(C)(C)C)Cc1c[nH]c2ccccc12	0.1	-8.3	23.3	0.5	62.7*	29.9*	37.5	4.3	3.7
CCOC(=O)C1(Cc2ccccc2C)CCCN(C(=O)c2ccccn2)C1 (configuration not stated)	-1.0	-10.1	15.9	-0.8	-20.9	·	·	·	·
Cc1ccc(Sc2ncccc2C(=O)NCc2cc([N+](=O)[O-])ccc2O)cc1C	·	·	19.9	·	60.4*	28.9*	40.9	10.6	14.3
CC(=O)c1ccc(NC(=O)COc2ccccc2C(=O)Nc2ccccc2)cc1	8.6	-14.0	11.8	7.0	73.3*	45.0*	67.1*	14.6*	11.2
Cc1ccc2oc(=O)c3cc(C(=O)NCCCN4CCC(C)CC4)sc3c2c1	·	·	5.2	·	-18.1	·	·	·	·
CC1CC1c1ccc(/C=C(\C#N)C(=O)Nc2ccccc2Cl)o1 (configuration not stated)	-0.6	-6.9	1.6	0.7	1.7	·	·	·	·
O=C(NCc1ccco1)C(=O)NN=Cc1ccccc1O	·	·	8.4	·	-11.7	·	·	·	·
CC(=O)c1c(C)[nH]c(C(=O)Nc2cccc(S(=O)(=O)N(C)c3ccccc3)c2)c1C	8.4	-12.8	17.5	9.5	60.8*	43.9*	65.8*	14.4*	12.9
O=C(NC(c1ccc(-c2ccccc2)cc1)c1cnccn1)C1CCN(CCOc2ccc(F)cc2)CC1 (configuration not stated)	·	·	33.8	·	70.7*	38.6*	53.0*	16.4*	25.2
COc1cc(/C=C/CNC[C@H]2O[C@@H](n3cnc4c(=O)[nH]c(N)nc43)[C@H](O)[C@@H]2O)ccc1O	·	·	1.2	·	-1.1	·	·	·	·
COC(=O)CNC(c1ccccc1)c1cc(Cl)ccc1NC(=O)c1cccc(Cl)c1 (configuration not stated)	-1.6	-7.4	-1.3	2.0	86.7*	10.9	33.8	1.9	6.0
O=C(NCCN1C(=O)S/C(=C/c2cccnc2)C1=O)c1cccs1	0.3	-2.8	0.9	0.7	3.0	·	·	·	·
CS(=O)(=O)N1CCN(c2ccc(NC(=O)COc3ccccc3[N+](=O)[O-])cc2)CC1	6.2	-12.6	19.5	8.4	63.3*	27.6*	42.4	11.8*	10.7
Cc1ccc(C)c(NC(=O)C(Sc2nc3ccccc3c(=O)n2CC(C)C)c2ccccc2)c1 (configuration not stated)	-1.4	-1.9	6.5	1.0	55.9*	28.3*	50.3*	2.6	1.2
COc1cc(/C=C2/CCC/C(=C\c3cc(O)c(OC)c(Cl)c3)C2=O)cc(Cl)c1O	1.4	-26.3	11.7	2.0	58.2*	42.5*	40.4	10.9	18.2
CC(=O)N1CCN(c2ccc(NC(=O)c3ccc(C(C)(C)C)cc3)cc2)CC1	5.0	-11.2	26.8	4.4	62.1*	28.6*	45.6	9.2	9.9
COC(=O)C1=CC(=O)N2CCN=C2S1	·	·	0.6	·	-6.1	·	·	·	·
CCOC1=C(C#N)CC2(CC1)c1ccccc1-c1ccccc12	·	·	3.5	·	70.6*	23.9*	40.7	4.7	7.4
Cc1nn(-c2ccccc2)nc1C(=O)Nc1ccccc1C(=O)NCC1CC1	·	·	3.2	·	-6.8	·	·	·	·
CCCOc1cccc(C(=O)N(Cc2ccco2)C2CCS(=O)(=O)C2)c1 (configuration not stated)	-1.2	-3.1	-4.6	-0.1	101.7*	0.5	-0.3	-0.4	-0.6
O=C1COc2ccc(C(=O)COC(=O)Cc3ccc(Cl)cc3)cc2N1	1.5	-29.9	1.5	0.4	3.1	·	·	·	·
CC(C)(C)OC(=O)CNC(=O)c1[nH]cnc1C(=O)NCC(=O)OCc1ccccc1	3.7	-14.8	19.0	0.6	69.5*	31.4*	56.1*	11.2	14.2
COC(=O)c1cccc(Nc2nc(-c3cccnc3)nc3ccccc23)c1	-2.2	-6.0	17.3	-2.0	66.8*	27.4*	39.2	5.1	5.0
SMILES	OXTR agonist	OXTR potentiator	TAAR1 ag	V1aR counter	TAAR1 antag	TAAR1 nonsel count	TAAR1 ant conf	Ga16 ag counter	TAAR1 ag count
COc1ccc(NC(=O)c2ccc3ccccc3c2)cc1NS(=O)(=O)c1ccc(F)cc1	-1.1	-6.1	1.4	0.2	7.1	·	·	·	·
COc1cc(/C=N/NC(=O)c2cc(-c3ccccc3OC(C)C)nc3ccccc23)ccc1O	1.5	-7.8	7.7	1.1	57.3*	13.4	42.2	9.4	12.8
O=C(c1ccc(F)cc1F)N1CCN(c2ncccn2)CC1	5.6	-8.7	6.0	0.9	-1.2	·	·	·	·
Cc1c(Cl)cccc1NC(=O)CSc1nc2ncc(Cl)cc2[nH]1	1.4	-2.7	5.6	2.2	-10.7	·	·	·	·
COc1cc2c(cc1OC)-c1nnc(-c3cccs3)n1C(C)(C)C2	-0.4	-2.4	1.3	0.5	49.6*	8.0	38.3	2.5	-2.3
CC(C)(C)OC(=O)NCCCCCNC(=O)c1nc[nH]c1C(=O)NCC(=O)OCc1ccccc1	2.2	-8.4	20.2	4.0	77.9*	38.5*	62.4*	13.3*	13.0
CC(=O)c1ccc(NC(=O)N2CCc3ccccc3C2)cc1	-0.7	-18.7	14.3	0.3	20.9	·	·	·	·
CC(=O)c1ccc(NC(=O)c2ccc3snnc3c2)cc1	1.1	-4.2	3.2	3.5	-3.7	·	·	·	·
